# Assay outcomes as filed in PubChem.
# FXN GAA850 act = FXN promoter activators, primary screen, cell-based, luciferase luminescence, HEK293 lucGAA850; HEK293 lucGAA850 FXN promoter luciferase reporter, 24 h; percent of 10 µM SAHA response; activation, % at 6 µM; actives 0.56% (n = 360,000); AID 540364, 2011;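 active = activation above the average of all compounds screened plus 3 SD, cutoff fixed separately per campaign, cut at about 7.5% in these data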;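 also: 0% = DMSO wells and 100% = 10 µM SAHA wells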
# V-ATPase pH = regulators of yeast V-ATPase proton pumping, primary screen, pHLuorin cytosolic pH fluorescence | S. cerevisiae | response, % at 10 µM | actives 0.37% (n = 350,000) | AID 504577, 2011; in the data active = response mostly above about 7.3%, no sharp cut-off; inactive = mostly below about 5.4%; also: actives read high
# Env fusion inh = inhibitors of HIV-1 Env-driven cell-cell fusion, primary screen, HeLa-JRFL effector, CEM21 target cells, luciferase | inhibition, % at 12.3 µM | actives 1.1% (n = 360,000) | AID 651610, 2012;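 active = mean replicate inhibition score of at least 50 and every replicate individually at or above 50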;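 also: 0% = plate neutral controls and 100% = maraviroc near 300 nM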
# GalR3 antag = GalR3 antagonists in HEK293 cells, primary screen, cell-based, fluorescence readout; AID 651719, 2012; Galanin receptor type 3 (Homo sapiens), O60755; inhibition, % at 3 µM; actives 0.44% (n = 360,000); HEK293 GalR3-CNG cAMP membrane potential fluorescence; galR3 body fused to GalR1 C-terminus;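 active = inhibition above the screen-wide average plus 3 SD, cut at about 13% in these data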;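 also: forskolin and galanin both at EC90 stimulate the cells; cAMP rise reported by CNG channel membrane potential dye signal; 0% = forskolin plus galanin with DMSO and 100% = forskolin alone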
# NR2E3 ag-1 = inhibitors of NR2E3-RetCOR corepressor binding, primary screen, NR2E3 agonist project, biochemical, TR-FRET, GST-NR2E3, biotin-RetCOR; Photoreceptor-specific nuclear receptor (Homo sapiens), Q9Y5X4; 1536-well; inhibition of corepressor binding, % at 4.78 µM; actives 0.12% (n = 320,000);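 active = percent inhibition above the cutoff of mean plus 3 SD of all tested compounds, set per screening campaign, cut at about 20% in these data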;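 also: 0% = DMSO wells and 100% = biotin wells as full block of FRET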
#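 System: GST-tagged NR2E3 plus biotinylated RetCOR corepressor; Amount: 1.35 nM GST-tagged NR2E3 final; Dosing: single nominal compound dose of 4.8 µM; Schedule: 5 h incubation at 4 °C; Technique: TR-FRET with europium anti-GST and streptavidin-D2, 340 nm excitation; Controls: biotin wells as high control, 0.6% DMSO wells as low control.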
# NR2E3 ag-2 = NR2E3 agonists in two-hybrid cells, primary screen, cell-based, luminescence, CHO-S, Gal4-NCOR/VP16-NR2E3 | actives 0.35% (n = 360,000) | luciferase | AID 602229, 2012 | inhibition of corepressor binding, % at 3.98 µM | Photoreceptor-specific nuclear receptor (Homo sapiens), Q9Y5X4;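 active = inhibition above the mean of all tested compounds plus 3 SD, cut at about 70% in these data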;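 also: 0% = DMSO with NR2E3 transfected cells and 100% = cells lacking NR2E3 construct; higher means lower luciferase signal from less NR2E3 corepressor binding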
# NR2E3 ag confirm = NR2E3 agonists, confirmation, biochemical, TR-FRET | actives 39% (n = 360) | cell-free NR2E3 corepressor release, 5 h | AID 2379, 2010 | shares compounds with NR2E3 ag-1 | activation (reported as inhibition), % at 3.98 µM; in the data active = activation above about 20%
# PPARg-NCOR2 ag = agonists of PPARg-NCOR2 corepressor interaction, counter-screen for NR2E3 agonist project, biochemical, TR-FRET | inhibition, % at 3.98 µM | TR-FRET PPARg-NCOR2 coregulator interaction | actives 45% (n = 360) | shares compounds with NR2E3 ag-1; in the data active = inhibition above about 20%;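 also: 0% = DMSO vehicle and 100% = wells without protein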
# Numbers without * were called inactive; nt = not tested or not shown; [ ] = another dose, or the depositor's remark. Sampled rows, rich in hits. Any-hit rate of the full collection: about 2.2%.
SMILES,FXN GAA850 act,V-ATPase pH,Env fusion inh,GalR3 antag,NR2E3 ag-1,NR2E3 ag-2,NR2E3 ag confirm,PPARg-NCOR2 ag
COc1cccc2cc(C(=O)C3=C(O)C(=O)N(c4cc(C)on4)C3c3cccs3)oc12 (stereo not drawn),0,-1,-9,-2,33*,-10,36*,42*
O=C(C[C@@H]1C[C@H]2c3cc(NC(=O)NC4CCCC4)ccc3O[C@H]2[C@H](CO)O1)NCc1ccccc1,nt,nt,-14[16.7 µM],nt,nt,nt,nt,nt
N#C/C(=C\c1ccc(N2CCCCC2)o1)C(=O)Nc1cccc(Br)c1,7,-3,-66,-5,-3,-131,nt,nt
CCCc1cn(CC[C@H]2CC[C@H](NC(=O)C3CCCCC3)[C@H](CO)O2)nn1,nt,nt,10[16.7 µM],nt,nt,nt,nt,nt
O=C1C=C(O)C(n2cncn2)C(c2ccc3c(c2)OCO3)C1 (stereo not drawn),2,-2,0,2,24*,-15,-8,-2
C[C@@H]1CCCCO[C@@H](CN(C)Cc2ccncc2)[C@@H](C)CN([C@H](C)CO)C(=O)c2cc(NS(=O)(=O)c3cn(C)cn3)ccc2O1,nt,nt,-16[16.7 µM],nt,nt,nt,nt,nt
Cc1ccc(C(=O)C2=C(O)C(=O)N(Cc3ccco3)C2c2cccc(Cl)c2)o1 (stereo not drawn),1,-2,-4,-1,31*,3,18,12
CCCCN1C(=O)NC2NC(=O)NC21 (stereo not drawn),0,-1,nt,-3,37*,-27,15,-10
CC(=O)Nc1ccc(S(=O)(=O)NCCC(=O)Nc2ccc(C)c(Cl)c2)cc1,-3,-2,-13,-3,0,11,nt,nt
C/C(=N/N=C/c1ccccc1O)c1ccccc1O,3,-20,-67,-6,2,-86,nt,nt
C=CCSc1nc(-c2ccccc2)c(C#N)c(=O)[nH]1,0,-1,-36,-7,22*,-6,16,41*
N/C(=N\OC(=O)COc1ccc2ccccc2c1Br)c1cccnc1,nt,nt,-11,3,21*,nt,12,6
Cc1cc(C)cc(NC2=NCC(=O)N2Cc2ccccc2)c1,2,6,-37,-3,-2,0,nt,nt
O=C(O)CC(C(=O)O)N1C(=O)/C(=C/C=C/c2ccco2)SC1=S (stereo not drawn),-1,-2,-2,0,39*,-45,36*,-6
Cc1nn(Cc2ccc(Cl)cc2)c(=O)n1N(C)c1ncc(C(F)(F)F)cc1Cl,3,0,nt,-7,0,12,nt,nt
CC=Cc1ccc2n(c1=O)C[C@H]1[C@H](CO)[C@@H](C(=O)NCc3ccncn3)N(C(=O)NC3CCCC3)[C@@H]21 (mixture of isomers),nt,nt,-3[16.7 µM],nt,nt,nt,nt,nt
Cc1ccc(NC(=O)COC(=O)c2ccco2)cc1S(=O)(=O)N1CCOCC1,1,-4,-18,-7,nt,3,nt,nt
CCCCC1=CC2=C(c3ccco3)C(=O)C(C)(OC(=O)c3ccc(OC)cc3)C(=O)C2=CN1C1CC1 (stereo not drawn),1,1,8,-6,9,-4,nt,nt
C#C[C@]1(O)CC[C@H]2[C@@H]3CCc4cc(O)ccc4[C@H]3CC[C@@]21C,-1,2,-75,nt,-2,6,nt,nt
Cc1cc(C)cc(Nc2ccc(C(=O)O)cc2N)c1,0,nt,nt,-1,-1,-14,nt,nt
COC(=O)c1sc(NC(=S)NNC(=O)c2c(Br)c(C)nn2C)c(C(=O)OC)c1C,1,-6,-17,-1,62*,-2,9,5
Cc1ccc(O)c(C2=Nc3ccccc3N=C(c3ccco3)C2)c1,2,1,nt,-4,30*,-50,4,19
C[C@H]1CN([C@@H](C)CO)S(=O)(=O)c2ccc(C#CCN(C)C)cc2O[C@@H]1CN(C)Cc1ccccc1F,nt,nt,-11[16.7 µM],nt,nt,nt,nt,nt
NC(=O)c1cc[n+](CC2=C(C(=O)O)N3C(=O)[C@@H](NC(=O)C(c4ccccc4)S(=O)(=O)[O-])[C@H]3SC2)cc1 (stereo partly drawn),1,1,nt,nt,23*,-24,5,2
CN(C)CCCN1C(=O)C(O)=C(C(=O)c2cc3ccccc3o2)C1c1ccccc1 (stereo not drawn),0,-6,nt,-1,30*,-18,27*,28*
SMILES,FXN GAA850 act,V-ATPase pH,Env fusion inh,GalR3 antag,NR2E3 ag-1,NR2E3 ag-2,NR2E3 ag confirm,PPARg-NCOR2 ag
O=C(Nc1nc(-c2ccc(S(=O)(=O)N3CCCC3)cc2)cs1)c1ccco1,-1,1,16,-3,3,-19,nt,nt
CCN(CC)c1ncnc2scc(C3COc4ccccc4O3)c12 (stereo not drawn),1,-4,28,-3,4,-12,nt,nt
Cc1cc(/C=c2\sc3nc4ccccc4n3c2=O)c(C)n1-c1ccc(C(=O)O)cc1,0,0,-2,-1,nt,-32,nt,nt
CCCCC1=CC2=C(c3ccco3)C(=O)C(C)(OC(=O)c3ccc(OC)cc3)C(=O)C2=CN1C1CCCC1 (stereo not drawn),nt,nt,nt,nt,47*,nt,8,13
COc1ccc(S(=O)(=O)N(C)C[C@H]2OCCCC[C@H](C)Oc3ccc(NS(C)(=O)=O)cc3C(=O)N([C@H](C)CO)C[C@H]2C)cc1,nt,nt,-5[16.7 µM],nt,nt,nt,nt,nt
O=C(C[C@H]1C[C@H]2c3cc(NC(=O)Cc4ccncc4)ccc3O[C@H]2[C@@H](CO)O1)NCc1ccc(-c2ccccc2)cc1,nt,nt,-9[16.7 µM],nt,nt,nt,nt,nt
C=CCn1c(NS(=O)(=O)c2ccccc2)c(S(=O)(=O)c2ccc(C)cc2)c2nc3ccccc3nc21,-1,-5,-12,-4,44*,12,10,88*
COCCn1c(N)c(C(=O)NCC2CCCO2)c2nc3ccccc3nc21 (stereo not drawn),-1,1,-5,-4,36*,-7,-3,6
COc1cccc(CNC(=O)CCCn2c(=S)[nH]c3cc4c(cc3c2=O)OCO4)c1,0,5,0,-6,26*,-2,31*,36*
N#CC1=C2SCN(Cc3ccccc3)CN2C(=O)CC1c1cccs1 (stereo not drawn),1,-4,23,nt,22*,-47,0,-2
CNC[C@@H]1Oc2ncc(C#Cc3ccc(OC)c(OC)c3)cc2C(=O)N([C@H](C)CO)C[C@@H]1C,nt,nt,5[16.7 µM],nt,nt,nt,nt,nt
